Assay outcomes: PubChem BioAssay, several laboratories
In the library only some 1.4% were active in any assay of this set; here they are far more common.
HTR5A ag ctr – activates human HTR5A in OPRM1-OPRD1 agonist counter-screen | AID 504692 | HTR5A agonist assay, luminescence, cell-based | P47898 | activation, % at 9.3 µM | hit rate 0.61% among 340,000; in the data active = activation mostly above about 9.5%, no sharp cut-off; inactive = mostly below about 7.6%
DAGLB inh – diacylglycerol lipase beta (human) inhibition | Q8NCG7 | HEK293T DAGLB membrane lysate, EnzChek fluorogenic substrate | inhibition, % at 5.17 µM | hit rate 0.059% among 340,000 | AID 504411; in the data active = inhibition above about 34%
Target sequence (Q8NCG7 whole entry, looked up): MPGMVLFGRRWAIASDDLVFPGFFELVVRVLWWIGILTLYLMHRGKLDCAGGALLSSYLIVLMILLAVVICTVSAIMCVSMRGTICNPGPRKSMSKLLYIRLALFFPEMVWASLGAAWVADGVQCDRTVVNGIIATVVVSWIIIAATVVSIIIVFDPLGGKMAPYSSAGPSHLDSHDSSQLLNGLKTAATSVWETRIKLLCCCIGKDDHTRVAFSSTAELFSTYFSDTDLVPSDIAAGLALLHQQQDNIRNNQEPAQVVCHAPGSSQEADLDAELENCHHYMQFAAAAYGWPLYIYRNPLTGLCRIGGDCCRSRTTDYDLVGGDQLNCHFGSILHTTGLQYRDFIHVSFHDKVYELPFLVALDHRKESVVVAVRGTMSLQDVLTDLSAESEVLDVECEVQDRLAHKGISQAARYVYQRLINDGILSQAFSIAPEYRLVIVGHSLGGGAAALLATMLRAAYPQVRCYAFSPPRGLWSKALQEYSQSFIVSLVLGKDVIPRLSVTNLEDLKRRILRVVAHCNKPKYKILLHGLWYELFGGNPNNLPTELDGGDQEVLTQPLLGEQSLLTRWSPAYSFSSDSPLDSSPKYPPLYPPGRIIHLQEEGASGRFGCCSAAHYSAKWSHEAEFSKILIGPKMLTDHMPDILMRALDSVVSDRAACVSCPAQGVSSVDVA
Arr AP2 block – blocks beta-arrestin peptide binding to AP2 adaptin; AID 504490; FITC-arrestin peptide / GST-AP2 beads, flow cytometry; AP2 beta2 appendage carries R879A mutation; inhibition, % at 10 µM; hit rate 0.31% among 340,000;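 active = inhibition above a set limit, near 3 SD of compounds lacking own fluorescence, cut at about 54% in these data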
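System: GST-AP2 R879A bound to glutathione beads, E. coli-expressed. Also added: 50 nM FITC-arrestin peptide. Schedule: compound with beads 12 min RT, then probe 1 h RT. Signal: bead flow cytometry, FITC channel. Read-out basis: percent response.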
OPRM1-OPRD1 ag – OPRM1-OPRD1 heterodimerization agonism. hit rate 0.3% among 340,000. cells, luminescence. P35372+P41143. activation, % at 9.3 µM
HTR5A inv ctr – counter-screen for OPRM1-OPRD1 inverse agonists: human HTR5A inverse agonism | P47898 | HTR5A cell line, luminescence | inhibition, % at 9.3 µM | hit rate 0.083% among 340,000; in the data active = inhibition mostly above about 23%, no sharp cut-off; inactive = mostly below about 18%
MOR-DOR inv ag – mu-delta opioid heterodimer inverse agonism | P35372+P41143 | cell-based MOR-DOR heterodimer luminescence | inhibition, % at 9.3 µM | hit rate 0.21% among 340,000 | AID 504357; in the data active = inhibition above about 22%, passing the limit was not always enough
MOR-DOR ag conf – OPRM1-OPRD1 heterodimer agonism, confirmation; shares compounds with OPRM1-OPRD1 ag; hit rate 45% among 830; activation, % at 9.3 µM; AID 504904; cells, MOR-DOR heterodimerization, luminescence complementation
HTR5A ag counter – HTR5A agonism, opioid heterodimer counter-screen; hit rate 8% among 830; activation, % at 9.3 µM; HTR5A agonist counterscreen, cell luminescence; shares compounds with OPRM1-OPRD1 ag; in the data active = activation above about 17%
DAGLB inh conf – DAGLB (human) inhibition, confirmation screen | shares compounds with DAGLB inh | AID 504445 | inhibition, % at 5.17 µM | hit rate 73% among 190 | HEK293T DAGLB membrane lysate, EnzChek fluorogenic substrate;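 active = mean inhibition over triplicate wells above a set limit taken from the primary lipase screen, cut at about 34% in these data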
Arr AP2 CP1 – human beta-arrestin and AP2 interaction inhibition, cherry pick. shares compounds with Arr AP2 block. GST-AP2 beads, FITC arrestin peptide binding, flow cytometry; GST-fused beta2-adaptin appendage, R879A mutant. inhibition, % at 10 µM. hit rate 2% among 1,300;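 active = inhibition above a set limit, roughly 3 SD of non-fluorescent compound noise, cut at about 38% in these data; inactive = inhibition at or below that limit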;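 note: loss of bead fluorescence from 50 nM FITC arrestin peptide bound to appendage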
GST-FITC bead – GST-GSH bead binding interference, counter-screen | shares compounds with Arr AP2 block | GST-fluorescein binding to GSH beads, fluorescence | inhibition, % at 10 µM | hit rate 2% among 1,300 | AID 588338;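 active = inhibition above 50%, about 3 SD of the inhibition seen with non-fluorescent compounds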;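 note: fluorescein maleimide labelled GST captured on 4 micron glutathione beads; higher means more loss of bead fluorescence from quenching or blocked binding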
Large screens that a line does not name were inactive (follow-up assays come after a bar, where shown). Cut-off read from the data, not from the text of the source, unless noted: active = activation above about 18%; inactive = the rest.

CCOc1cc(C(=O)Nc2cc3c(cc2N2CCCC2)n(C)c(=O)n3C)cc(OCC)c1OCC	none | Arr AP2 CP1 inactive | GST-FITC bead inactive
Nc1ccc(S(=O)(=O)c2ccc(N3CCOCC3)c(N)c2)cc1	none (no result: HTR5A ag ctr, Arr AP2 block, OPRM1-OPRD1 ag, HTR5A inv ctr, MOR-DOR inv ag)
CCOc1ncccc1C(=O)OCC(=O)c1c(N)n(C)c(=O)n(C)c1=O	none | Arr AP2 CP1 inactive | GST-FITC bead inactive
O=S1(=O)C[C@@H](N2CCC(Cc3ccccc3)CC2)[C@H](COCc2ccccc2)N1	none (no result: HTR5A ag ctr, Arr AP2 block, OPRM1-OPRD1 ag, HTR5A inv ctr, MOR-DOR inv ag)
Cc1cccc(N2CCN(C(=S)c3ccc4c(c3)OCO4)CC2)c1	none
O=c1c2ccccc2nc(/C=C/c2ccc3c(c2)OCO3)n1CCCO	none
COc1ccc(OCC(O)Cn2c(=N)n(Cc3ccccc3)c3ccccc32)cc1 (stereo unspecified)	none
CN(C)C(CNC(=O)c1ccc(Cl)c(S(=O)(=O)N2CCCCCC2)c1)c1ccccc1 (stereo unspecified)	OPRM1-OPRD1 ag 36 | MOR-DOR ag conf inactive | HTR5A ag counter inactive
O=C1CCCCC1(O)Cc1ccc2c(c1)OCO2 (stereo unspecified)	none
COc1ccc(CCNC(=O)CSc2nc3sc(C(=O)O)c(C)c3c(=O)[nH]2)cc1OC	none
CCC1CCCCN1CCN1C(=O)C2C(C(=O)Nc3cccc(OC)c3)C3C=CC2(O3)C1C(=O)NC1CCCCC1 (stereo unspecified)	none
Cc1cc(NC(=O)CN2CCc3ccccc3C2)nc2c1c(=O)oc1ccccc12	OPRM1-OPRD1 ag 518 | MOR-DOR ag conf inactive | HTR5A ag counter inactive
CN(C)C(CNC(=O)c1ccc2nc[nH]c2c1)c1ccccc1 (stereo unspecified)	OPRM1-OPRD1 ag 25 | MOR-DOR ag conf inactive | HTR5A ag counter inactive
C#CC(=O)N(c1cc(OC)ccc1OC)C(C(=O)NC1CCCC1)c1cccs1 (stereo unspecified)	OPRM1-OPRD1 ag 37 | MOR-DOR ag conf inactive | HTR5A ag counter 20
CC(=O)Nc1cccc(/C(C)=N/Nc2ccc(S(=O)(=O)Nc3ccccc3C(=O)O)cc2[N+](=O)[O-])c1	none
COc1cc(C2C(C#N)=C(N)N(c3sc4c(c3C#N)CCCC4)C3=C2C(=O)CC(C)(C)C3)cc(OC)c1OC (stereo unspecified)	OPRM1-OPRD1 ag 58 | MOR-DOR ag conf 45 | HTR5A ag counter inactive
Cc1ccc(Nc2nc(N/N=C/c3c[nH]c4ccccc34)nc(N3CCOCC3)n2)cc1	OPRM1-OPRD1 ag 19 | MOR-DOR ag conf inactive | HTR5A ag counter inactive
O=C(NC1CCN(Cc2ccc(Cl)cc2Cl)CC1)c1ccccc1	OPRM1-OPRD1 ag 18 | MOR-DOR ag conf 26 | HTR5A ag counter inactive
CC1=C(C(=O)Nc2nc3ccccc3s2)C(c2ccco2)C(C#N)=C(SCC(=O)NC2CCCCC2)N1 (stereo unspecified)	OPRM1-OPRD1 ag 26 | MOR-DOR ag conf inactive | HTR5A ag counter inactive
CCOC(=O)c1c2c(n(Cc3ccccc3)c1C)C(=O)C(=O)c1ccccc1-2	OPRM1-OPRD1 ag 19 | MOR-DOR ag conf inactive | HTR5A ag counter inactive
Cc1cc(C(=O)NCC(c2ccco2)N(C)C)ccc1[N+](=O)[O-] (stereo unspecified)	OPRM1-OPRD1 ag 34 | MOR-DOR ag conf 26 | HTR5A ag counter inactive
COc1ccc(C2NCCc3c2[nH]c2ccccc32)cc1COc1ccc(F)cc1 (stereo unspecified)	OPRM1-OPRD1 ag 20 | MOR-DOR ag conf 24 | HTR5A ag counter inactive
CCC(=O)N(c1nnc(SC(C)C(=O)Nc2ccc(N3CCOCC3)cc2)s1)C1CC1 (stereo unspecified)	none (no result: HTR5A ag ctr, Arr AP2 block, OPRM1-OPRD1 ag, HTR5A inv ctr, MOR-DOR inv ag)
CCC(=O)c1ccc(OC)c(OC)c1OCc1ccccc1	none
COc1ccc(S(=O)(=O)/N=C2\C=C(Nc3ccc(O)cc3)C(=O)c3ccccc32)cc1	DAGLB inh 55, OPRM1-OPRD1 ag 21 | MOR-DOR ag conf inactive | HTR5A ag counter inactive | DAGLB inh conf 50
N#Cc1nc(NCC(F)F)nc(Nc2cc(F)cc(F)c2)n1	OPRM1-OPRD1 ag 21 | MOR-DOR ag conf inactive | HTR5A ag counter inactive
CCn1c(=O)n(CC(=O)Nc2cc(OC)c(OC)c(OC)c2)c(=O)c2ccccc21	none | Arr AP2 CP1 inactive | GST-FITC bead inactive
COc1ccc(/C=N/NC(=O)COc2ccc(Cl)cc2Cl)cc1Cn1nc(C)cc1C	OPRM1-OPRD1 ag 28 | MOR-DOR ag conf inactive | HTR5A ag counter inactive
CCOC(=O)C1(CC2CCCCO2)CCN(Cc2c(C)cc(C)cc2-n2cccn2)CC1 (stereo unspecified)	OPRM1-OPRD1 ag 199 | MOR-DOR ag conf 267 | HTR5A ag counter inactive
CCN(CC(=O)Nc1ccc(OC)cc1)CC(=O)Nc1cccc(S(=O)(=O)N2CCOCC2)c1	none (no result: HTR5A ag ctr, Arr AP2 block, OPRM1-OPRD1 ag, HTR5A inv ctr, MOR-DOR inv ag)
C=CCn1c(O)c(C2=c3ccccc3=NC2=O)sc1=Nc1ccc(O)cc1	DAGLB inh 36, OPRM1-OPRD1 ag 38 | MOR-DOR ag conf inactive | HTR5A ag counter inactive | DAGLB inh conf inactive
CCCCCC(=O)N1C[C@@H](n2cc(C3CC3)nn2)[C@H](O)C[C@@H]1c1ccc(Cl)cc1	none (no result: HTR5A ag ctr, Arr AP2 block, OPRM1-OPRD1 ag, HTR5A inv ctr, MOR-DOR inv ag)
O=C1c2ccccc2C(=O)c2c1ccc1c(=O)n(C3CCCCC3)[nH]c21	none
COc1cc2c(cc1NC(=O)C(C)Sc1ccc(NC(C)=O)cc1)oc1ccccc12 (stereo unspecified)	OPRM1-OPRD1 ag 20 | MOR-DOR ag conf inactive | HTR5A ag counter inactive | Arr AP2 CP1 inactive | GST-FITC bead inactive
COCOCCn1cc(CN2CCS(=O)(=O)N(Cc3ccc(-c4ccc(OC)cc4)cc3)C(C(C)C)C2=O)nn1 (stereo unspecified)	none (no result: HTR5A ag ctr, Arr AP2 block, OPRM1-OPRD1 ag, HTR5A inv ctr, MOR-DOR inv ag)
Cc1cc(/C=C2/C(=O)NN(c3ccccc3)C2=O)c(C)n1-c1cccc(O)c1	OPRM1-OPRD1 ag 20 | MOR-DOR ag conf inactive | HTR5A ag counter inactive
COc1cc(C(=O)Nc2cc3c(cc2N2CCCCC2)n(C)c(=O)n3C)cc(OC)c1OC	none | Arr AP2 CP1 inactive | GST-FITC bead inactive
CN(C)C(CNC(=O)c1ccc(Br)cc1)c1ccco1 (stereo unspecified)	OPRM1-OPRD1 ag 43 | MOR-DOR ag conf 37 | HTR5A ag counter inactive
O=C(CSc1ccccc1)Nc1nc2ccccc2[nH]1	none
